Reference: ChEMBL document CHEMBL1152886, “Water-soluble prodrugs of an Aurora kinase inhibitor” (Bioorg Med Chem Lett, 2009)
≈ marks a conversion by molar mass, not a printed value.

Legend:
[1] = Aqueous solubility at pH 7.8; format: physicochemical; conditions: aqueous solution
Procedure, shortened: (§1)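 Thermodynamic solubility from a slurry. Sonicated 20 min at room temperature, 10 min at 50 °C, then 10 min at room temperature, and agitated at least two days at room temperature. Residual solid was checked for crystallinity by polarized light microscopy. Slurry centrifuged 15,000 rpm at 20 °C for 20 min. Supernatant assayed by HPLC and its pH measured. Values are typically means of two measurements.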

[2] = Chemical stability assessed as compound remaining in DMSO after 8 hrs; format: physicochemical; conditions: read-out: Stability
Procedure, shortened: (§2)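 Compound held 8 h at room temperature in DMSO or in pH 7.4 buffer. Percent remaining determined by LC/MS.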

[3] = Chemical stability assessed as compound remaining in aqueous buffer at pH 7.4 after 8 hrs; format: physicochemical; conditions: read-out: Stability; procedure, shortened: as §2
[4] = Half life in Sprague-Dawley rat at 5 mg/kg, iv; format: ADME, organism-based; set-up: dose 5 mg/kg, route intravenous; conditions: in vivo
Procedure, shortened: (§3)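 Male Sprague–Dawley rats (n = 3) dosed iv, prodrug at a dose equivalent to 5 mg/kg of parent, compared with an equivalent iv dose of parent. Plasma profiles of both prodrug and released parent were determined, giving AUC_INF and elimination half-life.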

[5] = AUC (0 to infinity) in Sprague-Dawley rat at 5 mg/kg, iv; format: ADME, organism-based; set-up: time infinity, dose 5 mg/kg, route intravenous; conditions: plasma; procedure, shortened: as §3
[6] = AUC (0 to infinity) in Sprague-Dawley rat at 10 mg/kg, po; format: ADME, organism-based; set-up: time infinity, dose 10 mg/kg, route oral; conditions: plasma
Procedure, shortened: (§4)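 Male Sprague–Dawley rats (n = 3) dosed orally, prodrug at a dose equivalent to 10 mg/kg of parent, compared with an equivalent oral dose of parent. Parent levels measured in plasma; AUC_INF derived from the plasma profile. Bioavailability is expressed with respect to the parent compound.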

[7] = Oral bioavailability in Sprague-Dawley rat at 10 mg/kg; format: ADME, organism-based; conditions: in vivo; procedure, shortened: as §4
[8] = Permeability across MDCK cells; format: ADME, cell-based, Canis lupus familiaris; conditions: dog, read-out: permeability
[9] = Aqueous solubility at pH 3.2; format: physicochemical; conditions: aqueous solution; procedure, shortened: as §1
[10] = Aqueous solubility at pH 2.5; format: physicochemical; conditions: aqueous solution; procedure, shortened: as §1
[11] = Aqueous solubility at pH 3.5; format: physicochemical; conditions: aqueous solution; procedure, shortened: as §1

**Q.** For `O=C(/N=c1\sc(CCNc2ncnc3ccsc23)cn1COP(=O)(O)O)Nc1cccc(Cl)c1`, which solubility [1] is on record?
**A.** 4700 µg/mL (≈ 8690 µM)

**Q.** What about the remaining at 8 h [2] of the same compound?
**A.** 100%

**Q.** What about the remaining at 8 h [3] of the same compound?
**A.** 100%

**Q.** And the half-life [4]?
**A.** 0.5 h

**Q.** What about the AUC(0-inf) [5] of the same compound?
**A.** 1910 ng·h/mL

**Q.** And the AUC(0-inf) [6]?
**A.** 2200 ng·h/mL

**Q.** What about the bioavailability [7] of the same compound?
**A.** 44%

**Q.** What about the Papp [8] of the same compound?
**A.** < 1 ×10⁻⁶ cm/s

**Q.** For `CS(=O)(=O)O.O=C(Nc1cccc(Cl)c1)Nc1ncc(CCNc2ncnc3ccsc23)s1` [SNS-314 MESYLATE], which solubility [9] is on record?
**A.** 14 µg/mL

**Q.** What about the half-life [4] of the same compound?
**A.** 2.1 h

**Q.** And the AUC(0-inf) [5]?
**A.** 2090 ng·h/mL

**Q.** What about the AUC(0-inf) [6] of the same compound?
**A.** 3650 ng·h/mL

**Q.** And the bioavailability [7]?
**A.** 72%

**Q.** With `CNCC(=O)OCn1cc(CCNc2ncnc3ccsc23)s/c1=N\C(=O)Nc1cccc(Cl)c1` as the compound, how does the remaining at 8 h [2] read?
**A.** 0%

**Q.** And the remaining at 8 h [3]?
**A.** 0%

**Q.** Which results are given for `CC(=O)OCn1cc(CCNc2ncnc3ccsc23)s/c1=N\C(=O)Nc1cccc(Cl)c1`?
**A.** solubility [10]: 120 µg/mL (≈ 239 µM); remaining at 8 h [2]: 100%; remaining at 8 h [3]: 100%

**Q.** What does the source list for `O=C(/N=c1\sc(CCNc2ncnc3ccsc23)cn1COC(=O)C1CCNCC1)Nc1cccc(Cl)c1`?
**A.** remaining at 8 h [2]: 84%; remaining at 8 h [3]: 52%

**Q.** With `O=C(/N=c1\sc(CCNc2ncnc3ccsc23)cn1COC(=O)CC1CCNCC1)Nc1cccc(Cl)c1` as the compound, how does the solubility [11] read?
**A.** 2500 µg/mL (≈ 4270 µM)

**Q.** And the remaining at 8 h [2]?
**A.** 100%

**Q.** What about the remaining at 8 h [3] of the same compound?
**A.** 100%

**Q.** With `CC(C)(C)C(=O)OCn1cc(CCNc2ncnc3ccsc23)s/c1=N\C(=O)Nc1cccc(Cl)c1` as the compound, how does the solubility [9] read?
**A.** 280 µg/mL (≈ 514 µM)

**Q.** And the remaining at 8 h [2]?
**A.** 100%

**Q.** What about the remaining at 8 h [3] of the same compound?
**A.** 100%

**Q.** With `CC(C)C(=O)OCn1cc(CCNc2ncnc3ccsc23)s/c1=N\C(=O)Nc1cccc(Cl)c1` as the compound, how does the solubility [9] read?
**A.** 170 µg/mL (≈ 320 µM)
